Experimental data from article PMC4832855 (Cancer Science, 2016).

Assays:
AurA = AurA (Homo sapiens, UniProt O14965); assay: Kinase inhibition profiling at 100 nmol/L; type: biochemical
[1] = tested on: phosphorylation of AKT in HT‐29/GFP cells; assay: In vitro signal transduction assay; type: cell-based, human; details: same concentration ranges (up to 30 nmol/L)
Outline: (§1)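 HT-29/GFP colon cancer cells in culture exposed to test compound, then stimulated with human IGF-1 or human insulin; receptor tyrosine phosphorylation and downstream signalling assessed across a concentration series.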

[2] = tested on: human sarcoma cell lines bearing the EWS/FLI‐1 chromosome translocation (TC‐71, SK‐N‐MC, SK‐ES‐1); assay: Anti-proliferative activity; type: cell-based; details: 72 h
[3] = Pharmacokinetic study in mice, single oral dose; type: in vivo, mouse; details: for Mean area under the plasma concentration–time curve from time 0 to 24 h / Mean maximum plasma concentration: male SCID mice
Outline: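 Single oral dose of 2, 10 or 20 mg/kg to male mice; plasma sampled over 0–24 h; Cmax, Tmax, elimination half-life and AUC0–24 reported as mean ± SD, n = 3.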

advanced solid tumors = assay: Phase I first-in-human study: response; type: in vivo
Outline: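 Open-label phase I in patients with refractory advanced solid tumours; oral once daily after overnight fast for 28 days, 1-week observation, then continuous daily dosing; response assessed every 8 weeks by RECIST version 1.0.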

[4] = tested on: non‐human primate, rodent; details: ref Kyowa Hakko Kirin Co., Tokyo, unpublished data; cited from earlier work
Src = Src (Homo sapiens, UniProt P12931); assay: Kinase inhibition profiling at 100 nmol/L; type: biochemical; details: read-out: Inhibition at 100 nmol/L
Chain of Src (P12931 whole entry): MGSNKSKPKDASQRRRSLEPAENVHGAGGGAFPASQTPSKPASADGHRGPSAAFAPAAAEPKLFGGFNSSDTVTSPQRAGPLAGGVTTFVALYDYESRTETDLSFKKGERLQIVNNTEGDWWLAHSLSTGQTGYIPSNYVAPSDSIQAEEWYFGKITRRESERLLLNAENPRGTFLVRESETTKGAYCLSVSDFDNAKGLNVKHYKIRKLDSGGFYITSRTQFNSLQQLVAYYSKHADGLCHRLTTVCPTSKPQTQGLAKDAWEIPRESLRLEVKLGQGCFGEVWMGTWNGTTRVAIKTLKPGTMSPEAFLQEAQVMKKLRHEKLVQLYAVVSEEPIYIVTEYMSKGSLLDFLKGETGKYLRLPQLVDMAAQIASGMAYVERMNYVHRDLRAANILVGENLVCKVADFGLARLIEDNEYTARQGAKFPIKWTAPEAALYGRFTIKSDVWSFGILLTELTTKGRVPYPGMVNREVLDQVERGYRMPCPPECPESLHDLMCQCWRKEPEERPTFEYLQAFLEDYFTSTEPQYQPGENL

[5] = ref Kyowa Hakko Kirin Co., Ltd, Tokyo, unpublished data; cited from earlier work
[6] = tested on: patients with advanced solid tumors; assay: Phase I first-in-human study: pharmacodynamics; type: in vivo
Outline: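 Open-label 3+3 dose-escalation/de-escalation study. After a 1-week observation period, the test compound was given orally once daily, continuously, after an overnight fast. On pharmacodynamic sampling days, fasting continued until 2 h post-dose. Plasma glucose and insulin were sampled between days 1 and 29, at pre-dose and at 1, 2 and 24 h post-dose. Only the fasting time points were evaluable.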

[7] = tested on: phosphorylation of Erk in HT‐29/GFP cells; assay: In vitro signal transduction assay; type: cell-based, human; details: up to 30 nmol/L
Outline: as §1

[8] = tested on: HT‐29/GFP colon cancer xenograft; assay: HT-29/GFP xenograft model; type: in vivo, mouse; details: 40 mg/kg orally once daily for 14 days, SCID mice
[9] = tested on: insulin‐induced tyrosine phosphorylation of IR in HT‐29/GFP cells; assay: In vitro signal transduction assay; type: cell-based, human; details: 10 nmol/L, 2 hours
Outline: as §1

[10] = preliminary in vitro and in vivo studies; ref Kyowa Hakko Kirin Co., Tokyo, unpublished data; cited from earlier work
Jak2 = Jak2 (Homo sapiens, UniProt O60674); assay: Kinase inhibition profiling at 100 nmol/L; type: biochemical
Chain of Jak2 (O60674 whole entry): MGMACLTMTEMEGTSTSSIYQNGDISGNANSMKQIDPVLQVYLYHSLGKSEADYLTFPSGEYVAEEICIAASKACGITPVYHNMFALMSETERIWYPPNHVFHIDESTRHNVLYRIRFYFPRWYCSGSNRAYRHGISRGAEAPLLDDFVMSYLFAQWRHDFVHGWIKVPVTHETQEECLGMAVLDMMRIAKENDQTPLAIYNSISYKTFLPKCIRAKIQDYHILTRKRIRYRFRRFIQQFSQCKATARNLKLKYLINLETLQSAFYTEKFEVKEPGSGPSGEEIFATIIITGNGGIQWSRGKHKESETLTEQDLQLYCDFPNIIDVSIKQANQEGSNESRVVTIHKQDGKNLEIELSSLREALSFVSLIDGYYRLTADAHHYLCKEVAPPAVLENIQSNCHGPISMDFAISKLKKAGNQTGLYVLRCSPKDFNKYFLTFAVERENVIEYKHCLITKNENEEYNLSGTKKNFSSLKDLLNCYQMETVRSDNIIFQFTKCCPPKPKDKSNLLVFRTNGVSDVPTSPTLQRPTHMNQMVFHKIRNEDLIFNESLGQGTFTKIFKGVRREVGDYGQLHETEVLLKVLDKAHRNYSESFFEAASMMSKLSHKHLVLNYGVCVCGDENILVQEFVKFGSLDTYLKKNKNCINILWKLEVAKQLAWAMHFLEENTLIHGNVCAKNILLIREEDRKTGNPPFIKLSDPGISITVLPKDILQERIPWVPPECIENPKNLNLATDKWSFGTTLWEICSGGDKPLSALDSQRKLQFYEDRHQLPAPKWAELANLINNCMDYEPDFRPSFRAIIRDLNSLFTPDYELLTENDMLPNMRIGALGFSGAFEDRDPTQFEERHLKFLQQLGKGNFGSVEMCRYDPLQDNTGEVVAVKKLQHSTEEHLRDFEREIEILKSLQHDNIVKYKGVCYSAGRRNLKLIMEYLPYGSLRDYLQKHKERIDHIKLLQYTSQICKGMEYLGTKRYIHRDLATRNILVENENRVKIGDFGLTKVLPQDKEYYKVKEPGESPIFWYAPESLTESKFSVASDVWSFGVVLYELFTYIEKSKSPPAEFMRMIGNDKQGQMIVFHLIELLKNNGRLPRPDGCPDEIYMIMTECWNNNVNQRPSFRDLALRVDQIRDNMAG

Met = Met (Homo sapiens, UniProt P08581); assay: Kinase inhibition profiling at 100 nmol/L; type: biochemical; details: read-out: Inhibition at 100 nmol/L
EGFR = EGFR (Homo sapiens, UniProt P00533); assay: Kinase inhibition profiling at 100 nmol/L; type: biochemical; details: read-out: Inhibition at 100 nmol/L
Chain of EGFR (P00533 25-1210): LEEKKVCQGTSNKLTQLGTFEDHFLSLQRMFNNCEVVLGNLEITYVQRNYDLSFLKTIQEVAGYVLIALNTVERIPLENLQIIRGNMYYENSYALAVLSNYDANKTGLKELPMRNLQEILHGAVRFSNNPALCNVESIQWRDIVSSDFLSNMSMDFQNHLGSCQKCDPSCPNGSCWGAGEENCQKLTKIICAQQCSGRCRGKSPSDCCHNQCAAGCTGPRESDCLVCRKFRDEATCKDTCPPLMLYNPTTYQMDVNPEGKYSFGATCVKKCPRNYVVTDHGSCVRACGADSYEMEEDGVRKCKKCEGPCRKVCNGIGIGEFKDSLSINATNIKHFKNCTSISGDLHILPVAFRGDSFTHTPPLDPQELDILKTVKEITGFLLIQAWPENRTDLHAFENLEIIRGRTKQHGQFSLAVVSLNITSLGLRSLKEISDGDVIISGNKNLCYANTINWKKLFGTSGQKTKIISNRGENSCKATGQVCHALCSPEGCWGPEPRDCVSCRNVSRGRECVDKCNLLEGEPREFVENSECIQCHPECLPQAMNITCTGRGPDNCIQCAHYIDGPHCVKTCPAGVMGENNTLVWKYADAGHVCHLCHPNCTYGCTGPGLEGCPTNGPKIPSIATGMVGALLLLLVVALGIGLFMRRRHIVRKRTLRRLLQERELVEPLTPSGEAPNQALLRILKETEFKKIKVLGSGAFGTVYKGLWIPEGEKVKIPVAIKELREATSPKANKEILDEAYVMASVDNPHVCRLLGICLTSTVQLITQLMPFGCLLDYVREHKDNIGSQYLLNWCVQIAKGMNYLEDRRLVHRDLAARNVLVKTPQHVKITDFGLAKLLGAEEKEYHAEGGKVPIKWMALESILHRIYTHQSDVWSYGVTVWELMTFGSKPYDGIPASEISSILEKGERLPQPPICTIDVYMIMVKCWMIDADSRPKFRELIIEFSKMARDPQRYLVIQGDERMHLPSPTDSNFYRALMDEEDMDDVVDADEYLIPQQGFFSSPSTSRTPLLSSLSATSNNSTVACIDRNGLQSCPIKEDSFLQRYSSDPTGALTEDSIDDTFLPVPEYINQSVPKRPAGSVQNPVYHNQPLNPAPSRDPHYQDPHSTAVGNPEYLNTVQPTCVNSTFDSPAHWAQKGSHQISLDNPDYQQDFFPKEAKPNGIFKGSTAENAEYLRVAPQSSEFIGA

Lck = Lck (Homo sapiens, UniProt P06239); assay: Kinase inhibition profiling at 100 nmol/L; type: biochemical; details: read-out: Inhibition at 100 nmol/L
Chain of Lck (P06239 whole entry): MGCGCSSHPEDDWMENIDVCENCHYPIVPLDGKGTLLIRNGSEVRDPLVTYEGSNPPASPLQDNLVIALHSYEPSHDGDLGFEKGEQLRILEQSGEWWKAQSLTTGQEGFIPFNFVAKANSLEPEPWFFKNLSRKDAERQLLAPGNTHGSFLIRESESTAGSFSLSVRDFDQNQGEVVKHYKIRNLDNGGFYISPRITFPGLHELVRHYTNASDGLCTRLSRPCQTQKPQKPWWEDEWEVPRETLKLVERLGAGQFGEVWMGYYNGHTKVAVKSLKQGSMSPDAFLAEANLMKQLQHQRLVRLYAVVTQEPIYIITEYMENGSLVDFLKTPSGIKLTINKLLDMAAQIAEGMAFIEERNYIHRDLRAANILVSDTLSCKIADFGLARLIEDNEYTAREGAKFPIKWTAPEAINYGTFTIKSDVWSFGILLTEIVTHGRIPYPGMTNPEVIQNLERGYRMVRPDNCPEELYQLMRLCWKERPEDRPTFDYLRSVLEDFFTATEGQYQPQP

[11] = tested on: human multiple myeloma cell lines (KMS‐12‐BM, LP‐1, NCI‐H929); assay: Anti-proliferative activity; type: cell-based; details: 72 h
[12] = tested on: IGF‐1‐induced tyrosine phosphorylation of IGF‐R in HT‐29/GFP xenograft; assay: In vivo signal transduction assay; set-up: species or system mouse; details: 40 mg/kg oral, 2 hours before IGF-1
[13] = tested on: HT‐29/GFP human colon cancer cells; assay: Anti-proliferative activity; type: cell-based
[14] = target: fms‐like tyrosine kinase‐3 (Homo sapiens, UniProt P36888); assay: Kinase inhibition profiling at 100 nmol/L; type: biochemical; details: read-out: Inhibition at 100 nmol/L
Chain of fms‐like tyrosine kinase‐3 (P36888 27-993): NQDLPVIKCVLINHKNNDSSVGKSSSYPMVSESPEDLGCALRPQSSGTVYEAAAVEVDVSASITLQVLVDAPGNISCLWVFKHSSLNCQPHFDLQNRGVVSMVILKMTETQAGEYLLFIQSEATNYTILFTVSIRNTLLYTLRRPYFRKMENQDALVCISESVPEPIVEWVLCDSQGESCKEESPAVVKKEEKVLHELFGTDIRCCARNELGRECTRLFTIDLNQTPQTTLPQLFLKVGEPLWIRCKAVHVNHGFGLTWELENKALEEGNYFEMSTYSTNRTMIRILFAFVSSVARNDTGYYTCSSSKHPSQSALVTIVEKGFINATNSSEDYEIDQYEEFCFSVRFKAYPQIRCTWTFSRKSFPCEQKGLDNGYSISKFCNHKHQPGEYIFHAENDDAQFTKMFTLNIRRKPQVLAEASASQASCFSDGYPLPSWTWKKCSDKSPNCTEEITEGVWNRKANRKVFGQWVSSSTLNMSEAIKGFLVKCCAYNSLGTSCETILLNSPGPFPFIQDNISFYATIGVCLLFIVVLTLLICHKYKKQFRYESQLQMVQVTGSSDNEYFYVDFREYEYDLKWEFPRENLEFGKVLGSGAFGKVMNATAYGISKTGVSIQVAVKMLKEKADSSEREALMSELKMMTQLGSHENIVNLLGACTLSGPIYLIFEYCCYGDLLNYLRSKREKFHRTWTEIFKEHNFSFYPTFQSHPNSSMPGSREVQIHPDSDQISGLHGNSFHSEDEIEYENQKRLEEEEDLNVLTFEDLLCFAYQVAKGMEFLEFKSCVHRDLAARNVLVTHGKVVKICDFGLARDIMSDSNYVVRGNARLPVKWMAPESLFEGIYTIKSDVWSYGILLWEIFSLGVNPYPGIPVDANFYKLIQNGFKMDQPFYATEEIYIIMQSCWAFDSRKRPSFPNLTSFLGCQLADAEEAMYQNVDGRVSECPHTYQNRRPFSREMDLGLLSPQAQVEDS

[15] = male, SCID, mouse, plasma, po, 20 mg/kg
[16] = patients, 37.5 and 50 mg, 1 and 2 h post‐dose

Chain of AurA (O14965 whole entry): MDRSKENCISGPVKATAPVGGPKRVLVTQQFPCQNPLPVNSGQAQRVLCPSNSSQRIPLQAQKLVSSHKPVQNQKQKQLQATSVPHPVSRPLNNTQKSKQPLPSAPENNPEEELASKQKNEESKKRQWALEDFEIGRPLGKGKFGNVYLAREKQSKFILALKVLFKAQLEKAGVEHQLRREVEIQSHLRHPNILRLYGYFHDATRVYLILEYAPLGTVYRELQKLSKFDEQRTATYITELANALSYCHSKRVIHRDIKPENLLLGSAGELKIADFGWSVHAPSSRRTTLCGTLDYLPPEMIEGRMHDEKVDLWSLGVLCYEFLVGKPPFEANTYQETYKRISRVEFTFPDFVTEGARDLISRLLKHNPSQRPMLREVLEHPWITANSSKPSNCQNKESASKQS

For `Cc1ccsc1C(=O)Nc1cc(CN2CCN(C(=O)CO)CC2)ccc1/C=C/c1n[nH]c2ccccc12` [KW‐2450], the “Inhibition at 100 nmol/L” value (AurA; AurA, 100 nmol/L) was 99.5%, the inhibition at 0.1 µM (AurA; read-out: Inhibition at 100 nmol/L, AurA, 100 nmol/L) was > 90% and the “Inhibition of phosphorylation of AKT downstream to IGF‐1R or IR” value [1] was “inhibited phosphorylation of AKT”. The GI50 [2] was 3.2 to 11 nM, the “Mean area under the plasma concentration–time curve from time 0 to 24 h” value (“Mean area” below) ([3]; oral 2 mg/kg) was 136 ng/h/mL and the “Mean maximum plasma concentration” value ([3]; oral 2 mg/kg) was 37.4 ng/mL. The “Mean area” value ([3]; oral 10 mg/kg) was 1320 ng/h/mL, the “Mean maximum plasma concentration” value ([3]; oral 10 mg/kg) was 568 ng/mL and the “Mean area” value ([3]; oral 20 mg/kg) was 3190 ng/h/mL. For the same molecule, the “Mean maximum plasma concentration” value ([3]; oral 20 mg/kg) was 1510 ng/mL, the Tmax [3, 15] was 0.25 to 1 h and the half-life [3, 15] was 3.71 to 3.99 h. The “Median progression‐free survival” value (advanced solid tumors; 37.5 mg/day) was 65.0 days, the “Patients with stable disease” value (advanced solid tumors; 37.5 mg/day) was 1 n and the “Median progression‐free survival” value (advanced solid tumors; 50 mg/day) was 141 days. The “Patients with stable disease” value (advanced solid tumors; 50 mg/day) was 3 n, the “Complete or partial responses” value (advanced solid tumors; 10 patients evaluable for response) was “no complete or partial responses” and the “Patients with stable disease” value (advanced solid tumors; 10 patients evaluable for response, both doses) was 40%. For the same molecule, the “Median progression‐free survival” value (advanced solid tumors; overall) was 66.5 days, the “Hyperglycemia at pharmacologically active (lower) doses” value [4] was “hyperglycemia induced” and the inhibition at 0.1 µM (Src) was 53.8%. For the same molecule, the Protein bound [5] was 98.5–99.0%, the “Patients with insulin values above the upper limit of quantitation (300 μU/mL)” value ([6]; 37.5‐mg cohort) was “five” and the “Patients with insulin values above the upper limit of quantitation (300 μU/mL)” value ([6]; 50‐mg cohort) was “three”. The Fasting glucose [6, 16] was “Elevations in fasting glucose”, the Fasting insulin [6, 16] was “Elevations” and the “Inhibitory activity against phosphorylation of Erk” value [7] was “without any inhibitory activity”. The “In vivo growth inhibitory activity” value [8] was “modest in vivo growth inhibitory activity”, the “Inhibition of insulin‐induced tyrosine phosphorylation of IR” value [9] was “significant degree of inhibition” and the “Antitumor effect in combination with lapatinib and letrozole” value [10] was “synergistic antitumor effects”. The “Inhibition at 100 nmol/L” value (Jak2; Jak2, 100 nmol/L) was 93.4%, the inhibition at 0.1 µM (Jak2; read-out: Inhibition at 100 nmol/L, Jak2, 100 nmol/L) was > 90% and the inhibition at 0.1 µM (Met) was 33.8%. It also gave an inhibition at 0.1 µM (EGFR) of 2.5%, an inhibition at 0.1 µM (Lck) of 33.7% and a GI50 [11] of 11 to 19 nM. For the same molecule, the “Inhibition of in vivo IGF‐1‐induced tyrosine phosphorylation of IGF‐R” value [12] was “inhibited”, the GI50 [13] was 380 nM and the inhibition at 0.1 µM [14] was > 90%.
